Reference: ChEMBL document CHEMBL1949569, “Galactolipids from Bauhinia racemosa as a new class of antifilarial agents against human lymphatic filarial parasite, Brugia malayi” (Eur J Med Chem, 2012)
Values after ≈ are worked out from the molar mass of the structure shown. Active and inactive are the calls of the source. No cut-off for these calls is given here.

Columns and labels:
Brugia malayi [1] = assay: Antifilarial activity against adult Brugia malayi at 7.8 ug/ml by MTT assay relative to control; assay type: functional
Outline: (§1)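 Adult female worms were recovered from jird peritoneal cavity 120–150 days after i.p. L3 inoculation. One worm per well sat in 1000 µL RPMI 1640 with antibiotics and 10% FBS, in duplicate, 48 h at 37 °C in CO2. After motility scoring, worms went through the MTT reduction assay. Result is % inhibition of MTT reduction vs untreated control.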

Brugia malayi [2] = assay: Antifilarial activity against adult Brugia malayi assessed as inhibition of motility at 3.9 ug/ml incubated for 48 hrs followed by washout measured after 1 hr in the absence of drug by microscopic analysis; assay type: functional
Outline: (§2)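 Single fully motile female worms from jird peritoneal cavity were exposed in duplicate wells (1000 µL RPMI 1640, antibiotics, 10% FBS) to two-fold dilutions from 31.25 µg/mL, 48 h, 37 °C, CO2. Worms were moved to drug-free medium and motility was read microscopically 1 h later. Result is % motility reduction vs untreated control.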

Brugia malayi [3] = assay: Antifilarial activity against adult Brugia malayi assessed as inhibition of motility at 31.25 ug/ml incubated for 48 hrs followed by washout measured after 1 hr in the absence of drug by microscopic analysis; assay type: functional; outline: as §2
Brugia malayi [4] = assay: Antifilarial activity against adult Brugia malayi after 48 hrs by MTT assay; assay type: functional, organism-based; outline: as §1
Brugia malayi [5] = assay: Antifilarial activity against adult Brugia malayi at 15.6 ug/ml by MTT assay relative to control; assay type: functional; outline: as §1
Brugia malayi [6] = assay: Antifilarial activity against adult Brugia malayi assessed as inhibition of motility at 15.6 ug/ml incubated for 48 hrs followed by washout measured after 1 hr in the absence of drug by microscopic analysis; assay type: functional; outline: as §2
[7] = Selectivity ratio of CC50 for african green monkey Vero cells to IC50 for microfilariae Brugia malayi; assay type: ADME, cell-based; details: for selectivity ratio: Vero cells, read-out: Ratio CC50/IC50
Outline: (§3)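 SI = CC50 (Vero, resazurin assay) / IC50. IC50 came from % motility inhibition of adult female worms or mf over two-fold dilutions from MIC down to 0.3 µg/mL. It was derived from a concentration vs % motility-inhibition plot.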

Brugia malayi [8] = assay: Antifilarial activity against microfilariae Brugia malayi assessed as inhibition of motility at 31.25 ug/ml incubated for 48 hrs followed by washout measured after 1 hr in the absence of drug by microscopic analysis; assay type: functional
Outline: (§4)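 Microfilariae came from jird peritoneal fluid passed through a 5.0 µm membrane filter. Twenty live mf per well in 200 µL medium, in duplicate, were given two-fold dilutions from 31.25 µg/mL. Incubation matched the adult worms (48 h, 37 °C, CO2). Motility was scored and reported as % reduction vs untreated control.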

Brugia malayi [9] = assay: Antifilarial activity against adult Brugia malayi assessed as inhibition of motility at 7.8 ug/ml incubated for 48 hrs followed by washout measured after 1 hr in the absence of drug by microscopic analysis; assay type: functional; outline: as §2
Brugia malayi [10] = assay: Antifilarial activity against adult Brugia malayi infected in jird assessed as worm mortality at 50 mg/kg, ip administered for 5 consecutive days measured on day 51; assay type: functional; details: route intraperitoneal
Outline: (§5)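 Jirds carrying intraperitoneally transplanted adult B. malayi (sub-periodic strain), 5 animals per group, dosed daily for 5 days. Killed on day 51 after a 50-day observation period. Worms recovered from the peritoneal cavity and scored microscopically for motility, death or encapsulation, giving % adulticidal activity over untreated control, mean ± SE. Live females teased in PBS pH 7.2 to score uterine-content abnormalities as sterilization.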

Brugia malayi [11] = assay: Antifilarial activity against microfilariae Brugia malayi assessed as inhibition of motility at 7.8 ug/ml incubated for 48 hrs followed by washout measured after 1 hr in the absence of drug by microscopic analysis; assay type: functional; outline: as §4
Brugia malayi [12] = assay: Antifilarial activity against adult Brugia malayi at 3.9 ug/ml by MTT assay relative to control; assay type: functional; outline: as §1
Brugia malayi [13] = assay: Antifilarial activity against microfilariae Brugia malayi assessed as inhibition of motility at 15.6 ug/ml incubated for 48 hrs followed by washout measured after 1 hr in the absence of drug by microscopic analysis; assay type: functional; outline: as §4
Brugia malayi [14] = assay: Antifilarial activity against microfilariae Brugia malayi assessed as inhibition of motility at 3.9 ug/ml incubated for 48 hrs followed by washout measured after 1 hr in the absence of drug by microscopic analysis; assay type: functional; outline: as §4
Brugia malayi [15] = assay: Antifilarial activity against microfilariae Brugia malayi after 48 hrs by MTT assay; assay type: functional, organism-based
Brugia malayi [16] = assay: Antifilarial activity against adult Brugia malayi at 31.25 ug/ml by MTT assay relative to control; assay type: functional; outline: as §1
Brugia malayi [17] = assay: Antifilarial activity against adult Brugia malayi infected in jird assessed as sterilized female worm at 50 mg/kg, ip administered for 5 consecutive days measured on day 51; assay type: functional; details: route intraperitoneal
Outline: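 In the i.p.-transplanted adult B. malayi jird model, 50 mg/kg was given i.p. for 5 consecutive days, 5 animals per group. Necropsy on day 51 recovered peritoneal worms. Live females were teased in PBS pH 7.2 and uterine oocytes, eggs and mf checked microscopically for abnormality or death. Result is % sterilized females.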

[18] = (§6) Cytotoxicity against african green monkey Vero cells after 72 hrs by resazurin dye-based fluorimetric analysis; assay type: cell-based; details: chlorocebus sabaeus, Vero cells
Outline: (§7)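 Vero cells were seeded at 10,000 per well and left overnight at 37 °C in CO2. Samples were tested in triplicate from a 300 µg/mL top concentration in 3:1 serial dilutions, with drug-free and cell-free controls. Resazurin was added after 72 h drug exposure for 2–4 h, then read at ex 536/em 588 nm. CC50 was taken from fluorescence vs concentration.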

[19] = Selectivity ratio of CC50 for african green monkey Vero cells to IC50 for adult Brugia malayi; assay type: ADME, cell-based; outline: as §3
Vero = assay: as §6; assay type: cell-based; details: chlorocebus sabaeus, vero, 72 h; outline: as §7
Brugia malayi [20] = assay: Antifilarial activity against adult Brugia malayi infected in jird assessed as sterilized female worm at 100 mg/kg, sc administered for 5 consecutive days measured on day 51; assay type: functional; details: route subcutaneous
Outline: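 Jirds carrying i.p.-transplanted adult B. malayi got 100 mg/kg s.c. daily for 5 days, 5 animals per group. They were euthanized on day 51 and worms recovered from the peritoneal cavity. Live females were teased in PBS pH 7.2 and uterine contents examined microscopically. Any abnormal or dead oocytes, eggs or mf counted as sterilized, reported as % sterile females.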

Brugia malayi [21] = assay: Antifilarial activity against adult Brugia malayi infected in jird assessed as worm mortality at 100 mg/kg, sc administered for 5 consecutive days measured on day 51; assay type: functional; details: route subcutaneous; outline: as §5
Brugia malayi [22] = assay: Antifilarial activity against adult Brugia malayi at 1.9 ug/ml by MTT assay relative to control; assay type: functional; outline: as §1
Brugia malayi [23] = assay: Antifilarial activity against microfilariae Brugia malayi assessed as inhibition of motility at 1.9 ug/ml incubated for 48 hrs followed by washout measured after 1 hr in the absence of drug by microscopic analysis; assay type: functional; outline: as §4
Brugia malayi [24] = assay: Antifilarial activity against adult Brugia malayi assessed as inhibition of motility at 1.9 ug/ml incubated for 48 hrs followed by washout measured after 1 hr in the absence of drug by microscopic analysis; assay type: functional; outline: as §2
[25] = Brugia malayi, 48 h, read-out: IC50

Row | Compound | inhibition at 7.8 µg/mL (Brugia malayi [1]) [%] | inhibition at 31.25 µg/mL (Brugia malayi [3]) [%] | MIC (Brugia malayi [4]) | inhibition at 15.6 µg/mL (Brugia malayi [5]) [%] | selectivity ratio [7] | inhibition at 31.25 µg/mL (Brugia malayi [8]) [%] | Activity (Brugia malayi [10]) [%] | inhibition at 7.8 µg/mL (Brugia malayi [11]) [%] | inhibition at 15.6 µg/mL (Brugia malayi [13]) [%] | MIC (Brugia malayi [15]; Brugia malayi, 48 h) [µg/mL] | IC50 (Brugia malayi [15]; [25]) [µg/mL] | inhibition at 31.25 µg/mL (Brugia malayi [16]) [%] | Activity (Brugia malayi [17]) [%] | CC50 at 72 h [18] [µg/mL] | also measured
1 | CC/C=C\C/C=C\C/C=C\CCCCCCCC(=O)OC[C@H](CO[C@@H]1O[C@H](CO[C@H]2O[C@H](CO)[C@H](O)[C@H](O)[C@H]2O)[C@H](O)[C@H](O)[C@H]1O)OC(=O)CCCCCCCCCCCCCCC | 0 | 50 | inactive | 0 | > 37 | 100 | -45.8 | 90 | 95 | 31.2 (≈ 34.1 µM) | 2.7 (≈ 2.95 µM) | 30 | 0 | > 100 | inhibition (Brugia malayi [2]): inactive; inhibition (Brugia malayi [6]): inactive; inhibition (Brugia malayi [9]): inactive; inhibition at 3.9 µg/mL (Brugia malayi [12]): 0%; inhibition at 3.9 µg/mL (Brugia malayi [14]): 70%
2 | IVERMECTIN [listing 1 of 2 here] |  |  |  |  |  |  |  |  |  |  |  |  |  |  | Ratio CC50/IC50 ([7]; vero): > 27.62; Ratio CC50/IC50 ([19]; vero): > 62.11; IC50 (Brugia malayi [15]): 3.62 µg/mL; CC50 (Vero): 52.84 µg/mL
3 | Oc1cc(O)c2c(c1)O[C@@H](c1ccc(O)c(O)c1)[C@H](O)C2 [(-)-CATECHIN] |  | 60 |  |  |  | 60 |  |  |  |  |  | 43.2 |  |  | 
4 | O=C(O)c1ccc(O)c(O)c1 [PROTOCATECHUIC ACID] |  | 50 |  |  |  | 60 |  |  |  |  |  | 20.6 |  |  | 
5 | IVERMECTIN [listing 2 of 2 here] |  |  |  |  |  |  |  |  |  |  |  |  |  |  | MIC (Brugia malayi [15]): 125 µg/mL
6 | Oc1ccc([C@H]2Oc3cc(O)cc(O)c3C[C@H]2O)cc1 [EPIAFZELECHIN (2R,3R)(-)] |  | 50 |  |  |  | 59 |  |  |  |  |  | 14.8 |  |  | 
7 | CCCCCCCCCCCCCCCCCCCCCCCCCCCCO [OCTACOSANOL] | 0 | 50 | inactive | 0 | > 30.7 | 100 | -49.95 | 85 | 95 | 31.2 (≈ 76.1 µM) | 3.26 (≈ 7.94 µM) | 32.6 | 0 | > 100 | inhibition (Brugia malayi [6]): inactive; inhibition (Brugia malayi [9]): inactive
8 | CCN(CC)C(=O)N1CCN(C)CC1 [DIETHYLCARBAMAZINE] |  |  | inactive |  |  |  |  |  |  |  |  |  |  |  | Activity (Brugia malayi [20]): 0%; Activity (Brugia malayi [21]): -30.5%; MIC (Brugia malayi [15]): inactive
9 | CC/C=C\C/C=C\C/C=C\CCCCCCCC(=O)OC[C@H](CO[C@@H]1O[C@H](CO[C@H]2O[C@H](CO)[C@H](O)[C@H](O)[C@H]2O)[C@H](O)[C@H](O)[C@H]1O)OC(=O)CCCCCCC/C=C\C/C=C\C/C=C\CC | 61.8 | 100 | 3.9 µg/mL (≈ 4.16 µM) | 75 | > 62.2 | 100 | -58.3 | 99 | 100 | 15.6 (≈ 16.6 µM) | 1.61 (≈ 1.71 µM) | 82.9 | 0 | > 100 | inhibition at 3.9 µg/mL (Brugia malayi [2]): 100%; IC50 (Brugia malayi [4]): 1.25 µg/mL (≈ 1.33 µM); inhibition at 15.6 µg/mL (Brugia malayi [6]): 100%; inhibition at 1.9 µg/mL (Brugia malayi [22]): 43.6%; selectivity ratio ([19]; Vero cells, read-out: Ratio CC50/IC50): > 80; inhibition at 7.8 µg/mL (Brugia malayi [9]): 100%; inhibition at 3.9 µg/mL (Brugia malayi [12]): 52.1%; inhibition at 1.9 µg/mL (Brugia malayi [23]): 60%; inhibition at 3.9 µg/mL (Brugia malayi [14]): 95%; inhibition at 1.9 µg/mL (Brugia malayi [24]): 90%
10 | CCCCCCCC/C=C\CCCCCCCC(=O)OC[C@H](CO[C@@H]1O[C@H](CO[C@H]2O[C@H](CO)[C@H](O)[C@H](O)[C@H]2O)[C@H](O)[C@H](O)[C@H]1O)OC(=O)CCCCCCCCCCCCCCC | 0 | 50 | inactive | 0 | > 95.2 | 100 | -54.15 | 90 | 99 | 31.2 (≈ 34 µM) | 1.05 (≈ 1.14 µM) | 24.6 | 0 | > 100 | inhibition (Brugia malayi [2]): inactive; inhibition (Brugia malayi [6]): inactive; inhibition (Brugia malayi [9]): inactive; inhibition at 3.9 µg/mL (Brugia malayi [12]): 0%; inhibition at 3.9 µg/mL (Brugia malayi [14]): 80%
11 | Oc1cc(O)c2c(c1)O[C@H](c1ccc(O)c(O)c1)[C@H](O)C2 [(-)-EPICATECHIN] |  | 50 |  |  |  | 50 |  |  |  |  |  | 34.8 |  |  | 
